In assay [1] the test system is four prostate cancer cell lines (DU 145, PC-3, LNCaP, PPC-1). Kind of assay: SRB assay, average over prostate cancer cell lines and selectivity vs RH7777. The assay is classed as cell-based, human. As to conditions: for IC50: Homo sapiens, RH7777, read-out: Aver. (average IC50 of four prostate cells IC50s). In outline: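 The control line was LPL receptor-negative RH7777 in DMEM/10% FBS. The prostate IC50s were averaged. Selectivity = IC50 in RH7777 divided by the average tumor-cell IC50.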

Assay [2] concerns three melanoma cell lines (B16-F1, A375, WM-164). Nature of the assay: SRB assay, average over melanoma cell lines and selectivity vs fibroblast. The assay is classed as cell-based, human, mouse. As to conditions: for IC50: Fibroblast.
Assay [3] deals with NCI-60 human tumor cell lines. Nature of the assay: NCI-60 human tumor cell line anticancer drug screen. The assay is classed as cell-based. As to conditions: read-out: GI50 range, all nine types of cancer cells.
The next assay relates to WM-164 cells. Kind of assay: SRB antiproliferative assay, WM-164 melanoma cells. The assay is classed as cell-based, human. Conditions: read-out: IC50 ± SEM WM-164. The essentials:
(§1)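 Melanoma lines (human A375, WM-164; mouse B16-F1) and human dermal fibroblasts were grown in DMEM with 5% FBS, 1% antibiotic/antimycotic and bovine insulin (5 μg/mL) at 37 °C, 5% CO2. Diastereomeric mixtures were applied over a wide concentration range for 48 h. Cells were then TCA-fixed (10%), washed, air-dried overnight and SRB-stained, with absorbance read at 560 nm. IC50 (50% growth inhibition versus untreated) was obtained by nonlinear regression.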

Another assay deals with B16-F1 cells. Nature of the assay: SRB antiproliferative assay, B16-F1 melanoma cells. The assay is classed as cell-based, mouse. Conditions: read-out: IC50 ± SEM B16-F1, 48 h, diastereomeric mixtures. The essentials:
as §1

Assay [4] has as its system Human dermal fibroblast cells. Kind of assay: SRB assay, fibroblast control cells. The assay is classed as cell-based. As to conditions: read-out: IC50 ± SEM Fibroblast, 48 h, control cell line for melanoma. In outline:
as §1

Another assay deals with A375 cells. Nature of the assay: SRB antiproliferative assay, A375 melanoma cells. Type of assay: cell-based, human. Conditions: read-out: IC50 ± SEM A375. The essentials: as §1
[5] abbreviates: read-out: Aver. (average IC50 of three melanoma cells IC50s).
Setting [6] is: read-out: IC50 range over melanoma cell lines.
The mark [7] stands for this setting: SRB, 48 h, diastereomeric mixtures.

Each structure is given as a SMILES string. Counter-ions that a name gives are not always drawn. Like-named read-outs stand apart in the source and are kept apart here. Bounds are passed on as bounds.

Data on 30 compounds can be found in paper PMC6675461 (Bioorganic & medicinal chemistry, 2009).

For the compound `CCCCCCCCCCCCCCCCCCNC(=O)[C@@H]1CSC(c2ccccc2)N1` (mixture of isomers) [Compound 1a, (2RS,4R)-2-Phenyl-thiazolidine-4-carboxylic acid octadecylamide], the IC50 amounted to 6900 nM in assay [1] and 11.6 µM in assay [2] (setting [5]). Further, in assay [3], the GI50 is 0.12 to 10.9 µM.

Take `CCCCCCCCCCCCCCCCCCNC(=O)[C@@H]1CSC(c2cc(OC)c(OC)c(OC)c2)N1` (mixture of isomers) [Compound 3aa, (2RS,4R)-2-(3,4,5-Trimethoxy-phenyl)-thiazolidine-4-carboxylic acid octadecylamide]: the “fold more potent than 1a against prostate cancer cells” value in assay [1] (from average IC50) was determined as 2.4 fold.

Take `CCCCCCCCCCCCCCCCCCNC(=O)[C@@H]1CSC(c2ccc(OC)c(OC)c2)N1` (mixture of isomers) [Compound 3ba, (2RS,4R)-2-(3,4-Dimethoxy-phenyl)-thiazolidine-4-carboxylic acid octadecylamide]: the figures for the IC50 in assay [1] and in assay [2] (setting [5]) were 3200 nM and 8 µM, respectively.

As for `CCCCCCCCC/C=C/CCCCCCCNC(=O)[C@@H]1CSC(c2ccc(OC)c(OC)c2)N1` (mixture of isomers) [Compound 3bc, (2RS,4R)-2-(3,4-Dimethoxy-phenyl)-thiazolidine-4-carboxylic acid (E)-octadec-8-enylamide], the IC50 in assay [1] amounted to 1200 nM.

Regarding `CCCCCCCCCCCCCCCCNC(=O)[C@@H]1CSC(c2ccccc2OC)N1` (mixture of isomers) [Compound 3ca, (2RS,4R)-2-(2-Methoxy-phenyl)-thiazolidine-4-carboxylic acid hexadecylamide], the values for the IC50 in assay [1] and in assay [2] (setting [5]) were 4800 nM and 3.2 µM, respectively.

With `CCCCCCCCCCCCCCCCNC(=O)[C@@H]1CSC(c2cccc(OC)c2)N1` (mixture of isomers) [Compound 3da, (2RS,4R)-2-(3-Methoxy-phenyl)-thiazolidine-4-carboxylic acid hexadecylamide], the results for the IC50 in assay [1] and in assay [2] (setting [5]) were 700 nM and 2 µM, respectively.

For the compound `CCCCCCCCCCCCCCCCNC(=O)[C@@H]1CSC(c2ccc(OC)cc2)N1` (mixture of isomers) [Compound 3ea, (2RS,4R)-2-(4-Methoxy-phenyl)-thiazolidine-4-carboxylic acid hexadecylamide], the IC50 in assay [1] amounted to 1600 nM; in assay [2] (setting [5]) it was 1.6 µM.

Regarding `CCCCCCCCCCCCCCCCNC(=O)[C@@H]1CSC(c2ccc(N(C)C)cc2)N1` (mixture of isomers) [Compound 3fa, (2RS,4R)-2-(4-Dimethylamino-phenyl)-thiazolidine-4-carboxylic acid hexadecylamide], the IC50 in assay [1] came out at 2800 nM.

Consider `CCCCCCCCCCCCCCCCNC(=O)[C@@H]1CSC(c2ccccc2NC(C)=O)N1` (mixture of isomers) [Compound 3ga, (2RS,4R)-2-(2-Acetylamino-phenyl)-thiazolidine-4-carboxylic acid hexadecylamide], for which the figures for the half-maximal inhibitory concentration (IC50) in assay [1] and in assay [2] (setting [5]) were 3000 nM and 7.1 µM, respectively.

`CC(=O)Nc1ccc(C2N[C@H](C(=O)NC34CC5CC(CC(C5)C3)C4)CS2)cc1` (mixture of isomers) [Compound 3ib, (2RS,4R)-2-(4-Acetylamino-phenyl)-thiazolidine-4-carboxylic acid adamantan-1-ylamide]: the IC50 in assay [2] (setting [5]) was 120 µM.

As to `CC(=O)Nc1ccc(C2N[C@H](C(=O)NC3C4CC5CC(C4)CC3C5)CS2)cc1` (mixture of isomers) [Compound 3ic, (2RS,4R)-2-(4-Acetylamino-phenyl)-thiazolidine-4-carboxylic acid adamantan-2-ylamide], the IC50 in assay [2] (setting [5]) turned out to be 79.5 µM.

Turning to `CC(=O)Nc1ccc(C2N[C@H](C(=O)Nc3ccc(-c4ccccc4)cc3)CS2)cc1` (mixture of isomers) [Compound 3if, (2RS,4R)-2-(4-Acetylamino-phenyl)-thiazolidine-4-carboxylic acid biphenyl-4-ylamide], in assay [2] (setting [5]), the IC50 is 5.3 µM.

Regarding `CCCCCCCCC#CCCCCCCCCCNC(=O)[C@@H]1CSC(c2ccc(NC(C)=O)cc2)N1` (mixture of isomers) [Compound 3ii, (2RS,4R)-2-(4-Acetylamino-phenyl)-thiazolidine-4-carboxylic acid nonadec-10-ynylamide], the IC50 in assay [1] worked out at 1700 nM.

As for `CCCCCCCCCCCCCCCCNC(=O)[C@@H]1CSC(c2ccccc2)N1` (mixture of isomers) [Compound 3ja, (2RS,4R)-2-Phenyl-thiazolidine-4-carboxylic acid hexadecylamide], the IC50 in assay [2] (setting [6]) was in the range of 0.7 to 2.1 µM.

Regarding `CCCCCCCCC/C=C\CCCCCCCNC(=O)[C@@H]1CSC(c2ccccc2)N1` (mixture of isomers) [Compound 3jb, (2RS,4R)-2-Phenyl-thiazolidine-4-carboxylic acid (Z)-octadec-8-enylamide], the IC50 in assay [1] came out at 1700 nM; in assay [2] (setting [5]) it was 4.4 µM.

Take `CCCCCCCCC/C=C/CCCCCCCNC(=O)[C@@H]1CSC(c2ccccc2)N1` (mixture of isomers) [Compound 3jc, (2RS,4R)-2-Phenyl-thiazolidine-4-carboxylic acid (E)-octadec-8-enylamide]: the IC50 turned out to be 5.9 µM in assay [2] (setting [5]) and 2400 ± 200 nM in the assay on WM-164 cells (Homo sapiens, WM164, 48 h).

`CCCCCCCCCCCCCCCCOC(=O)[C@@H]1CSC(c2ccc(NC(C)=O)cc2)N1` (mixture of isomers) [Compound 5, (2RS,4R)-2-(4-Acetylamino-phenyl)-thiazolidine-4-carboxylic acid hexadecyl ester]: the half-maximal inhibitory concentration (IC50) in assay [2] (setting [5]) was 29.5 µM.

In the case of `CCCCCCCCCCCCCCCCNC[C@@H]1CSC(c2ccccc2)N1` (mixture of isomers) [Compound 8a, (2RS,4R)-Hexadecyl-(2-phenyl-thiazolidin-4-ylmethyl)-amine hydrochloride], the IC50 in assay [2] (setting [5]) is 7.5 µM.

As to `CCCCCCCCCCCCCCCCNC(=O)[C@@H]1CSC(c2ccc(N)cc2)N1` (mixture of isomers) [Compound 13b, (2RS,4R)-2-(4-Amino-phenyl)-thiazolidine-4-carboxylic acid hexadecylamide], the IC50 in assay [1] worked out at 1800 nM.

As to `CCCCCCCCCCCCCCCCNC(=O)[C@@H]1CSC(c2ccc(NS(C)(=O)=O)cc2)N1` (mixture of isomers) [Compound 15a, (2RS,4R)-2-(4-Methanesulfonylaminophenyl)-thiazolidine-4-carboxylic acid hexadecylamide], the IC50 in assay [2] (setting [5]) is 60.9 µM; in assay [2] (setting [6]), 5.7 to 114 µM.

Turning to `CCCCCCCCCCCCCCCCNC(=O)[C@@H]1CSC(c2ccc(NC(N)=O)cc2)N1` (mixture of isomers) [Compound 15c, (2RS,4R)-2-(4-Ureido-phenyl)-thiazolidine-4-carboxylic acid hexadecylamide], the IC50 is 2000 nM in assay [1] and 3.9 µM in assay [2] (setting [5]).

Take `[NH2][Pt]([NH2])([Cl])[Cl]` [CDDP, cisplatin, reference compound]: the IC50 was over 100 µM in the assay on B16-F1 cells, over 100 µM in assay [4], over 100 µM in the assay on A375 cells (setting [7]) and over 100000 nM in the assay with WM-164 cells (setting [7]). In addition, the “Antiproliferative activity on melanoma cell lines, in words” value in assay [2] (reference compounds, in vitro) is “resistant”.

Consider `CCCCCCCCC/C=C\CCCCCCCNC(=O)[C@@H]1CSC(c2cc(OC)c(OC)c(OC)c2)N1` (stereo partly drawn) [Compound 3ab, (2RS,4R)-2-(3,4,5-Trimethoxy-phenyl)-thiazolidine-4-carboxylic acid octadec-8-cis-enylamide], for which the IC50 amounted to 1000 nM in assay [1] and 2.8 µM in assay [2] (setting [5]).

`CCCCCCCCC/C=C/CCCCCCCNC(=O)[C@@H]1CSC(c2cc(OC)c(OC)c(OC)c2)N1` (stereo partly drawn) [Compound 3ac, (2RS,4R)-2-(3,4,5-Trimethoxy-phenyl)-thiazolidine-4-carboxylic acid octadec-8-trans-enylamide]: the IC50 in assay [1] was determined as 800 nM; in assay [2] (setting [5]), 2 µM.

`CC(=O)Nc1ccc(C2N[C@H](C(=O)Nc3ccc4cc5ccccc5cc4c3)CS2)cc1` (some centres unmarked) [Compound 3ie]: the IC50 came out at 1000 nM in assay [1] and 3.4 µM in assay [2] (setting [5]).

On to `CCCCCCCCCCCCCCCCNC(=O)[C@@H]1CSC(c2ccc(NC(=O)CCl)cc2)N1` (stereo partly drawn) [Compound 15b, (2RS,4R)-2-[4-(2-Chloro-acetylamino)-phenyl]-thiazoli-dine-4-carboxylic acid hexadecylamide], for which the IC50 was 1000 nM in assay [1], 39.8 µM in assay [2] (setting [5]) and 5.7 to 114 µM in assay [2] (setting [6]).

In the case of `CCCCCCCCCCCCCCCCNC(=O)[C@@H](N)CSC` [Compound 16a, (2R)-2-Amino-N-hexadecyl-3-methylsulfanyl-propion-amide], the IC50 in assay [2] (setting [6]) was in the range of 12.9 to 14.4 µM.

`CCCCCCCCCCCCCCCCNC(=O)[C@@H](N)CSCc1ccccc1` [Compound 16c, (2R)-2-Amino-3-benzylsulfanyl-N-hexadecyl-propionamide]: the IC50 in assay [2] (setting [6]) fell in the range of 12.8 to 15.1 µM.

In the case of `CCCCCCCCCCCCCCCCNC(=O)CNCc1ccc(NC(C)=O)cc1` [Compound 16d, 2-(4-Acetylamino-benzylamino)-N-hexadecyl-acetamide], the IC50 in assay [2] (setting [6]) is 10.2 to 11.9 µM.

In the case of `CNC(=O)c1cc(Oc2ccc(NC(=O)Nc3ccc(Cl)c(C(F)(F)F)c3)cc2)ccn1` [Sorafenib, reference compound], the IC50 in the assay on A375 cells (Homo sapiens, A-375, 48 h) is 5.4 ± 0.5 µM.
